# Kir21 block – inhibitors of mouse Kir2.1 inward-rectifier potassium channel; Inward rectifier potassium channel 2 (Mus musculus), P35561; HEK293-Kir2.1, FluxOR thallium flux fluorescence; stronger effect = lower value; B-score at 10 µM; 310,000 compounds, 0.85% hits; AID 1672, 2009;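 active means fluorescence ratio B-score at or below minus 3 SD of library scores, with starting-brightness B-score within 2 SD, cut at about -4.2 in these data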;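 further: channel flux triggered by added potassium and thallium sulfate stimulus; B-score of peak minus minimum fluorescence over baseline after thallium stimulus; more negative B-score means stronger Kir2.1 block with less thallium influx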
# hERG protect – hERG rescue from dofetilide block, primary screen, cell-based, CHO-hERG, FluxOR thallium flux, dofetilide IC70. Voltage-gated inwardly rectifying potassium channel KCNH2 (Homo sapiens), Q12809. dofetilide IC70 present. activation (rescue from dofetilide block), less the hit threshold, % at 10 µM. 310,000 compounds, 0.51% hits. AID 1511, 2009;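 active means activation above the mean of controls blocked by dofetilide plus 5 SD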;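 further: thallium influx through hERG after potassium depolarization seen as dye fluorescence rise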
# KCNQ1 pot – potentiators or activators of KCNQ1 channel, primary screen, cell-based, thallium flux, high-throughput; 310,000 compounds, 0.35% hits; CHO-K1 KCNQ1, thallium flux FluxOR fluorescence; stronger effect = higher value; Potassium voltage-gated channel subfamily KQT member 1 (Homo sapiens), P51787; AID 2648, 2010; B-score at 10 µM;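 active means fluorescence ratio B-score, a plate-corrected score, at least three library SD, with initial intensity B-score within 5 SD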
# Target sequence (P51787 whole entry, looked up): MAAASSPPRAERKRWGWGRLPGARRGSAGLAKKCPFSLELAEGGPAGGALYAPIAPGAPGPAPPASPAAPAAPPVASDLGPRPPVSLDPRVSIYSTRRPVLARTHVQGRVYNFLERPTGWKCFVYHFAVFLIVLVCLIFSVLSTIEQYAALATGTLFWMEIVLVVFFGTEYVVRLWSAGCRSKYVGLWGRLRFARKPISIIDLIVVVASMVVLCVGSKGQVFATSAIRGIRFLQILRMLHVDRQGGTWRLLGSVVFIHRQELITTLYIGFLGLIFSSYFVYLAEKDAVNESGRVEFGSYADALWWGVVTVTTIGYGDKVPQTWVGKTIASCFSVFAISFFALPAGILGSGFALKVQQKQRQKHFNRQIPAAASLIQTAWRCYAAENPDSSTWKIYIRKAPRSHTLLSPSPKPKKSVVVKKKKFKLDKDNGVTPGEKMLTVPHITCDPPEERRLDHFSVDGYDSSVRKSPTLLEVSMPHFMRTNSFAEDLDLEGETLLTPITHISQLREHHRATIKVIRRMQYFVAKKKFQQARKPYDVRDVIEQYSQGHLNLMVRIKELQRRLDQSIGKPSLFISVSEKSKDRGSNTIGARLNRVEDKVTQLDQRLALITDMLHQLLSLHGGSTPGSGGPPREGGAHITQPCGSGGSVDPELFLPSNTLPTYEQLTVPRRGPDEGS
#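 Assay system: CHO-K1 cells stably expressing KCNQ1. Medium: assay buffer for compound exposure, DMSO matched across wells. Timing: 37 °C overnight plating, 90-min dark dye load, 20-min compound pretreatment. Signal: kinetic FluxOR fluorescence, 10 s baseline plus 110 s post-stimulus.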
# KCNQ1 block – inhibitors of human KCNQ1 channel, primary screen, cell-based, thallium flux, high-throughput; Potassium voltage-gated channel subfamily KQT member 1 (Homo sapiens), P51787; AID 2642, 2010; 310,000 compounds, 1.3% hits; B-score at 10 µM; CHO-K1 KCNQ1, FluxOR thallium flux fluorescence; stronger effect = higher value;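 active means compounds whose thallium flux B-score, printed positive for inhibition, exceeds three library SD while starting fluorescence stays within three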;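 further: channel opened by potassium depolarization with thallium stimulus after 20 min compound exposure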
# KCNK3 inh – human KCNK3 channel inhibitors, primary screen, CHO cells, FluxOR thallium flux, B-score. Potassium channel subfamily K member 3 (Homo sapiens), O14649. FluxOR fluorescence; stronger effect = lower value. B-score at 10 µM. 340,000 compounds, 0.84% hits. AID 602410, 2012;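 active means B-score under library mean minus 4 SD, starting fluorescence ratio at most library mean plus 5 SD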;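 further: more negative B-score means stronger inhibition of thallium flux through KCNK3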
# KCNK9 inh – KCNK9 potassium channel inhibitors, primary screen, HEK293 cells, thallium flux | Potassium channel subfamily K member 9 (Homo sapiens), Q9NPC2 | FluxOR thallium flux fluorescence; stronger effect = lower value | B-score at 10 µM | 310,000 compounds, 1.2% hits;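 active means ratio B-score over 3 SD below the library mean, with starting fluorescence within 5 SD of its mean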;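 further: negative B-score means less thallium flux so channel inhibition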
# Starred values were filed as active, the others as inactive; i = inactive; x = no result given. This is a sample that favours compounds with a hit; in the whole collection about 3.8% have one here.
SMILES,Kir21 block,hERG protect,KCNQ1 pot,KCNQ1 block,KCNK3 inh,KCNK9 inh
Oc1ccccc1-c1cc(C(F)(F)C(F)F)nc(-c2ccccc2)n1,0.05,-6,i,i,i,i
Cc1cc(C)c2sc(N(CCCN(C)C)C(=O)c3ccc(S(=O)(=O)N4CCCc5ccccc54)cc3)nc2c1,-0.94,-17,i,6*,i,i
CN(C)CCCSc1nc(-c2ccccc2)nc2c1CCC2,-9.7*,-4,i,i,i,i
CCC(C)NC(=O)c1cc(Cl)c(NC(=O)C2=C(C)OCCS2)cc1OC (stereo not drawn),0.1,-4,44*,i,i,i
Cc1ccc(S(=O)(=O)N2CCCCC2)cc1NC(=O)c1cc2ccccc2o1,x,x,x,x,-9*,x
CC1=NN(c2ccccc2)C(=O)/C1=C/c1ccc(Cl)cc1,-0.05,-6,i,8*,i,i
COCC(=O)N(Cc1ccccc1)c1ccccn1,-0.87,0,i,i,i,i
CCc1cccc(CC)c1NC(=O)COC(=O)C1(c2ccc(Cl)cc2)CCCC1,-0.02,-12,i,i,i,-7.1*
CN(C)CCC#CC(O)(c1ccccc1)c1ccccc1,-1.3,-7,i,i,i,i
Cc1ccc(-c2csc3ncnc(NS(=O)(=O)c4ccc(Cl)cc4)c23)cc1,0.95,-4,i,i,i,i
O=C(NCCN1CCOCC1)c1ccc(/C=C2\Sc3ccccc3N(Cc3ccccc3F)C2=O)cc1,-0.08,-19,i,11*,i,i
COc1ccc(CCNCC(O)Cn2c3ccccc3c3ccccc32)cc1OC (stereo not drawn),-10*,-32,i,i,i,i
CCc1ccc(NC(=O)COc2coc(CN3CCc4ccccc4C3)cc2=O)cc1,-0.28,-15,i,i,i,i
CN(Cc1cccc2cnccc12)C(=O)c1cc(COc2ccc(F)cc2F)on1,-0.94,-12,i,i,i,i
CCCCCCCCCCC[N+](C)(C)CC/C=C1/c2ccccc2Sc2ccc(Cl)cc21,-0.29,-11,9*,i,i,i
CCCc1ccc(S(=O)(=O)N(C)S(=O)(=O)c2ccc(F)cc2)cc1,0.31,-10,i,i,i,-6.7*
O=S1(=O)c2ccc(Br)cc2N2CCC[C@@H]2CN1Cc1ccccc1,x,x,x,x,i,x
Cc1c(C(=O)N2CCOCC2)oc2ccc(S(=O)(=O)N3CCCC3)cc12,-1.9,3,i,i,i,i
O=C(Nc1cc(C(F)(F)F)ccc1N1CCCC1)C1CCCO1 (stereo not drawn),x,x,x,x,i,x
COc1ccc(CNC(=S)Nc2ccc(F)c(Cl)c2)cc1OC,-0.89,4.9*,i,i,i,i
CCOc1cccc(OCCOCCN(C)Cc2ccccc2)c1,-3.2,-10,i,i,i,i
CN1C(=O)c2cccc3c(N(C)C)ccc(c23)C1=O,-2.7,-16,i,6*,i,i
CCCCn1nc(NC(=O)COC)c2cc3ccc(C)cc3nc21,1.6,9.0*,i,i,i,i
COc1cc(C2C(C(C)=O)=C(O)C(=O)N2Cc2ccccc2)ccc1O (stereo not drawn),0.5,-5,i,i,i,i
COc1cccc(/C=N/NC(=O)C(C)n2nnc3ccccc32)c1 (stereo not drawn),-0.21,-5,i,i,i,i
SMILES,Kir21 block,hERG protect,KCNQ1 pot,KCNQ1 block,KCNK3 inh,KCNK9 inh
CCOC(=O)C1=C(C)N(c2ccc(OC)cc2)C(=O)/C1=C\c1ccc(O)c(OCC)c1,-0.38,-14,i,6*,i,i
CC1CCN(Cc2c(C(=O)N3CCc4ccccc4C3)nc3ccc(Cl)cn23)CC1,-0.93,-2,i,i,i,i
Cn1nc(C(F)(F)F)c(/C=N/OC(=O)c2ccccc2)c1SCc1ccccc1Cl,0.52,-9,i,i,i,-7.9*
COc1ccc(-c2[nH]ncc2/C=N/NC(=O)c2ccncc2)c(OC)c1,0.2,-4,i,i,i,i
Fc1ccc(OCc2nc(-c3ccc(Br)o3)no2)c(F)c1,-0.18,-7,i,i,i,i
O=C(CNC(=O)c1ccccc1)OCCOc1cccc(Cl)c1,0.52,-16,i,i,i,i
CCC(C)N(C(=O)COC(=O)CSc1ccc([N+](=O)[O-])cc1)C1CCS(=O)(=O)C1 (stereo not drawn),0.07,-7,i,i,i,i
C[C@@H]1CC=C[C@H]2[C@H]1C(=O)N(Cc1ccccc1)[C@H]2c1ccc(F)c(Br)c1,-3,-26,i,10*,x,-19*
C/C(=C\C(=O)c1ccccc1)NNC(=O)c1ccc(Cl)cc1,0.15,6.5*,i,i,i,i
CC(C)Cn1c(O)c(N=NC(=O)c2cccc(S(=O)(=O)N3CCCCC3)c2)c2ccccc21,-1.3,-10,i,i,i,-7.9*
O=C(Cc1sc(-c2ccccc2)nc1-c1ccccc1)Nc1ccc(Cl)cc1,0.8,-13,i,i,i,i
CCOC(=O)COc1ccc2ccccc2c1/C=C/[N+](=O)[O-],-0.24,-23,i,i,i,i
Cc1ccc(C(=O)N/N=C/c2cccc(OC(=O)/C=C/c3ccco3)c2)cn1,2.3,-11,i,i,i,i
COc1ccccc1/C=C/C(=O)N1CCN(S(=O)(=O)c2cc(C)ccc2C)CC1,x,x,x,x,-8.8*,x
CCOc1ccccc1N(CC(=O)OC)S(C)(=O)=O,1.1,4.6*,i,i,i,i
CCCCNc1c(-c2ccc(SC(C)CC)cc2)nc2ccccn12 (stereo not drawn),-1.3,-38,i,8*,i,-7.8*
Cc1nn(-c2cccc(Cl)c2)c(Cl)c1/C=N/NC(=O)c1cccnc1,1.3,-9,i,i,i,-7.4*
Cc1ccc(OC(C)C(=O)Nc2ccccc2C(=O)NCc2cccnc2)cc1C (stereo not drawn),-2.4,-24,i,6*,i,i
c1ccc2c(c1)CCN(c1ncnc3c1[nH]c1ccccc13)C2,-0.95,-27,i,11*,-8.7*,i
